Measurements from ChEMBL document CHEMBL4138246, “Natural product inspired library synthesis - Identification of 2,3-diarylbenzofuran and 2,3-dihydrobenzofuran based inhibitors of Chlamydia trachomatis” (Eur J Med Chem, 2018).

Assays:
[1] = Cytotoxicity against human HeLa 299 cells assessed as cell viability at 25 uM after 48 hrs by XTT assay relative to control; type: cell-based; conditions: read-out: Activity
Outline: (§1)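 HeLa299 cells are seeded at 7000/well and cultured overnight in RPMI with 10% FBS and 2 mM […] at 37 °C with 5% CO2. The medium is then swapped for phenol red-free DMEM with 0.5% DMSO, with or without compound at 25 and 50, in at least three replicate wells each, for 48 h. XTT with activation reagent is read after 2.5 h at 475 minus 660 nm, blank-corrected, and expressed as % of DMSO control.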

[2] = Cytotoxicity against human HeLa 299 cells assessed as cell viability at 50 uM after 48 hrs by XTT assay relative to control; type: cell-based; conditions: for viability at 48 h, 50 µM: HeLa 299 cells, read-out: Activity; for Activity: 48 h, 50 µM; outline: as §1
[3] = Cytotoxicity against human HeLa 299 cells assessed as reduction in cell viability after 48 hrs by XTT assay; type: cell-based; outline: as §1
Chlamydia trachomatis [4] = experiment: Antichlamydial activity against Chlamydia trachomatis serovar L2 454/Bu infected in human HeLa 299 cells assessed as reduction in number of inclusion bodies measured after 44 to 48 hrs by DAPI staining-based HCS assay; type: functional, organism-based
Outline: (§2)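 HeLa299 cells are seeded at 15,000/well, cultured overnight at 37 °C with 5% CO2 in RPMI with 10% FBS and 2 mM […], then infected with serovar L2 454/Bu at MOI about 0.3 in HBSS. At 1 h the inoculum is replaced with medium containing 0.5% DMSO and 1:1 serial dilutions of compound over eleven concentrations. After 44–48 h, cells are fixed in methanol for 5 min. Inclusions are stained with rabbit anti-Chlamydia antibody, a FITC secondary, and DAPI. Inclusions over 130 µm² are counted by automated imaging and expressed as % of DMSO-control inclusions. IC50 is from nonlinear regression of at least three independent experiments.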

[5] = Cytotoxicity against human HeLa 299 cells assessed as reduction in cell viability at 25 uM after 48 hrs by XTT assay
Chlamydia trachomatis [6] = experiment: Antichlamydial activity against Chlamydia trachomatis serovar L2 infected in human HeLa 299 cells assessed as reduction in number of inclusion bodies measured after 44 to 48 hrs by DAPI staining-based HCS assay; type: functional, organism-based; outline: as §2
Chlamydia trachomatis [7] = experiment: Antichlamydial activity against Chlamydia trachomatis serovar D […] infected in human HeLa 299 cells assessed as reduction in number of inclusion bodies measured after 44 to 48 hrs by DAPI staining-based HCS assay; type: functional, organism-based
Chlamydia trachomatis [8] = experiment: Antichlamydial activity against Chlamydia trachomatis serovar A […] infected in human HeLa 299 cells assessed as reduction in number of inclusion bodies measured after 44 to 48 hrs by DAPI staining-based HCS assay; type: functional, organism-based

IC50 (Chlamydia trachomatis [4]; read-out: IC50) [µM] | IC50 (Chlamydia trachomatis [4]; read-out: pIC50 (converted)) [µM] | IC50 (Chlamydia trachomatis [6]) [µM] | IC50 (Chlamydia trachomatis [7]) [µM] | IC50 (Chlamydia trachomatis [8]) [µM] | Compound | viability at 48 h, 25 µM [1] [%] | viability at 48 h, 50 µM [2] [%] | Activity [3] | Activity [5] | Activity [2] [%]
10.6 | 10.6 |  |  |  | COc1ccc(C2c3ccc(OC)cc3OC2c2cccc(OC)c2)cc1 (racemic) | 76 | 90 |  |  | 
2.7 | 2.73 | 1.81 | 2.19 | 1.34 | COc1ccc(-c2oc3cc(OC)ccc3c2-c2ccnc(F)c2)cc1 | 68 | 93 |  |  | 
27 | 27 |  |  |  | COc1ccc(-c2oc3cc(OC)ccc3c2-c2ccc(F)c(F)c2)cc1 | 96 | 101 |  |  | 
2 | 2.04 | 0.965 | 2.04 | 1.6 | COc1ccc(-c2oc3ccccc3c2-c2ccnc(F)c2)cc1 | 84 | 97 |  |  | 
11.6 | 11.6 |  |  |  | COc1ccc(-c2oc3ccccc3c2-c2ccc(OC)cc2)cc1 | 92 | 94 |  |  | 
15 | 15 |  |  |  | c1ccc(COc2ccc(-c3oc4ccccc4c3-c3cccnc3)cc2)cc1 | 76 | 82 |  |  | 
27.2 | 27.2 |  |  |  | Fc1ccc(C2c3ccccc3OC2c2ccccc2)cc1F (racemic) | 75 | 87 |  |  | 
12.8 | 12.8 |  |  |  | COc1ccc(-c2oc3cc(OC)ccc3c2-c2ccc(OC)cc2)cc1 | 106 | 100 |  |  | 
22.1 | 22.1 |  |  |  | COc1ccc(-c2oc3ccccc3c2-c2cccc(F)c2)cc1 | 79 | 84 |  |  | 
1 | 0.998 | 0.581 | 0.7 | 0.079 | COc1cccc(C2Oc3cc(OC)ccc3C2c2ccc(F)c(F)c2)c1 (racemic) | 93 | 95 |  |  | 
25.8 | 25.8 |  |  |  | COc1cccc(C2Oc3ccc(F)cc3C2c2ccc3c(c2)OCO3)c1 (racemic) | 88 | 103 |  |  | 
2.4 | 2.44 | 1 | 2.44 | 2.63 | COc1ccc(-c2oc3ccccc3c2-c2cccnc2)cc1 | 82 | 103 |  |  | 
23.4 | 23.4 |  |  |  | COc1ccc2c(c1)OC(c1ccccc1)C2c1ccc(F)c(F)c1 (racemic; 38) | 84 |  |  |  | 102
15.2 | 15.2 |  |  |  | COc1ccc(-c2oc3ccc(F)cc3c2-c2ccc(OC)cc2)cc1 | 82 | 99 |  |  | 
19.8 | 19.9 |  |  |  | COc1cccc(C2Oc3ccc(F)cc3C2c2ccc(F)c(F)c2)c1 (racemic) | 80 | 118 |  |  | 
8.7 | 8.73 |  |  |  | COc1ccc(-c2oc3ccccc3c2-c2ccc(F)c(F)c2)cc1 | 90 | 96 |  |  | 
25 | 25 |  |  |  | N#Cc1cccc(C2c3ccccc3OC2c2ccccc2)c1 (racemic) | 90 | 96 |  |  | 
4.2 | 4.21 | 4.73 | 5.04 | 1.84 | COc1ccc(-c2oc3ccc(F)cc3c2-c2ccnc(F)c2)cc1 | 90 | 103 |  |  | 
24.9 | 24.9 |  |  |  | Fc1cccc(C2c3cc(F)ccc3OC2c2ccccc2)c1 (racemic) | 83 | 84 |  |  | 

Continued, molecule first:

Compound | IC50 (Chlamydia trachomatis [4]; read-out: IC50) [µM] | IC50 (Chlamydia trachomatis [4]; read-out: pIC50 (converted)) [µM] | IC50 (Chlamydia trachomatis [6]) [µM] | IC50 (Chlamydia trachomatis [7]) [µM] | IC50 (Chlamydia trachomatis [8]) [µM] | viability at 48 h, 25 µM [1] [%] | viability at 48 h, 50 µM [2] [%] | Activity [3] | Activity [5] | Activity [2] [%]
Oc1ccc(-c2oc3ccccc3c2-c2ccc(O)cc2)cc1 |  |  |  |  |  | 74 | 32 | Dose-dependent effect |  | 
Oc1ccc(-c2oc3ccc(F)cc3c2-c2ccnc(F)c2)cc1 |  |  |  |  |  | 107 | 53 | Dose-dependent effect |  | 
COc1cccc(-c2oc3ccc(F)cc3c2-c2ccc3c(c2)OCO3)c1 |  |  |  |  |  |  | < 70 |  | Toxic | 
Oc1ccc(-c2oc3ccccc3c2-c2cccnc2)cc1 |  |  |  |  |  | 79 | 61 | Dose-dependent effect |  | 
Oc1ccc(-c2oc3ccccc3c2-c2ccnc(F)c2)cc1 |  |  |  |  |  | 90 | 52 | Dose-dependent effect |  | 
COc1ccc(-c2oc3cc(OC)ccc3c2-c2ccc(C(F)(F)F)cc2)cc1 |  |  |  |  |  | 84 | 45 | Dose-dependent effect |  | 
COc1ccc(-c2oc3cc(OC)ccc3c2-c2ccc(F)cc2)cc1 |  |  |  |  |  |  | < 70 |  | Toxic | 
Oc1ccc(-c2oc3cc(O)ccc3c2-c2ccc(F)cc2)cc1 |  |  |  |  |  | 105 | 42 | Dose-dependent effect |  | 
COc1ccc(C2c3ccc(OC)cc3OC2c2ccccc2)cc1 (racemic) |  |  |  |  |  |  | < 70 |  | Toxic | 
CC[C@H]1OC(=O)[C@H](C)[C@@H](O[C@H]2C[C@@](C)(OC)[C@@H](O)[C@H](C)O2)[C@H](C)[C@@H](O[C@@H]2O[C@H](C)C[C@H](N(C)C)[C@H]2O)[C@](C)(O)C[C@@H](C)CN(C)[C@H](C)[C@@H](O)[C@]1(C)O [AZITHROMYCIN] |  |  | 0.727 |  |  |  |  |  |  | 
Oc1ccc(-c2oc3ccc(F)cc3c2-c2ccc(O)cc2)cc1 |  |  |  |  |  |  | < 70 |  | Toxic | 
Oc1ccc(-c2oc3ccccc3c2-c2cccc(F)c2)cc1 |  |  |  |  |  |  | < 70 |  | Toxic | 
Oc1ccc(-c2oc3cc(O)ccc3c2-c2ccnc(F)c2)cc1 |  |  |  |  |  |  | < 70 |  | Toxic | 
c1ccc(C2Oc3ccccc3C2c2ccccc2)cc1 (racemic) | 25.4 | 25.4 |  |  |  | 72 | 88 |  |  | 
CC1COc2c(N3CCN(C)CC3)c(F)cc3c(=O)c(C(=O)O)cn1c23 (centres undefined) [OFLOXACIN] |  |  | 0.666 |  |  |  |  |  |  | 
COc1ccc2c(c1)OC(c1ccccc1)C2c1ccc(F)c(F)c1 (racemic; 39) |  |  |  |  |  |  |  |  | Toxic | < 70
